Experimental data: the RNAGym collection of RNA variant scans (doi:10.1126/science.aae0568)
Fewer inactive variants are shown than the library holds.

B1: tRNA (parent)
chain: GUUCCGUUGGCGUAAUGGUAACGCGUCUCCCUCCUAAGGAGAAGACUGCGGGUUCGAGUCCCGUACGGAACG

Variants of: B1
Assay: yeast fitness relative to wild type (ratio to wild type); higher = fitter; tRNA-Arg(CCU), competitive growth, 37 C, YPD
In short: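 Start and end populations of a pooled competition were compared by 100-nucleotide paired-end sequencing of gene amplicons. The Saccharomyces cerevisiae strains carried tRNA-Arg(CCU) gene variants at the native genomic locus, synthesised with a 3% per-site mutation rate at 69 sites, and competed in YPD at 37°C for 24 hours in six parallel replicates. Darwinian fitness relative to wild type was based on the change in genotype frequencies. Genotypes required ≥ 100 starting reads, and estimates < 0.5 were set to 0.5.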

Row | Variant | yeast fitness
1 | GUUCCGUUGGAGUAAUGGUAACGCGUCUCCGUCCUAAGGAGUAGACUGCGGGUUCGAGUCCCGUACAGAACG [C11A C31G A42U G67A] | ≤ 0.5
2 | GUUCCGUUGGAGUAAUGGUAACGCGUAUCCCUCCUAAGGAGAAGACUGCGGGUUCGAGUCCCGUACGGAGCG [C11A C27A A70G] | ≤ 0.5
3 | GUUCCGUUGGAGUAAUGGUAACGCGUCUCCGUCCUAAGGAGAAGACUGCGGGUUCGAGUCCGGUACGGAACG [C11A C31G C62G] | 0.506
4 | GUUCCGUUGGAGUAAUGGUAACGCGUCUCCCUCCUAAGGAGAAGACUGCGGGUUGGAGUCCCGUACGGAACG [C11A C55G] | 0.535
5 | GUUCCGUUGGAGUAAUGGUAACGCGUUUCACUCCUAAGGAGACGACUGCGGGUUCGAGUUCCGUACGGAACG [C11A C27U C30A A43C C60U] | ≤ 0.5
6 | GUUCCGUUGGAGUAAUGGUAACGCGUCUCCCUUCUAAGGAGAAGACUGUGGGUUCGAGUGCCGUACGGAACG [C11A C33U C49U C60G] | ≤ 0.5
7 | GUUCCGUUGGAGAAAUGGUAACGCGUCUCCGUCCUAAGGAGAAGACUGCGGGUUCGAGUCCCGUCCGGAACG [C11A U13A C31G A65C] | ≤ 0.5
8 | GUUCCGUUGGAGUAAUGGAAACGCGUCUACCACCUAAGGAGAAGACUGCGGGUCGGAGUGCCGUACGGAUCG [C11A U19A C29A U32A U54C C55G C60G A70U] | ≤ 0.5
9 | GUUCCGUUGGAGUAAUGGUAACACGUCUCCCUCCUAAGGAGAAGACUGCGGGUUCGAGUCCCCUACGGAACG [C11A G23A G63C] | 0.551
10 | GUUCCGUUGGAGUAAUGGUAACGCGUUUCCUUCGUAAGGGGAAGACUGCGGGUUCGAGUCCCGUACGGAACG [C11A C27U C31U C34G A40G] | ≤ 0.5
11 | GUUCCGUUGGAGUAAUGGAAACGCGUCUCCCUCCUAAGGAGUAGCCUGCGGGUUUGAGUCCCGUACGGCACG [C11A U19A A42U A45C C55U A69C] | 0.538
12 | GUUCCGUUGGAGUAAUGGUAACGCGUCUCCCUCCUAAGGAGAAGACUGCGGGUUCGAGUCCGAUACGGAACG [C11A C62G G63A] | ≤ 0.5
13 | GUUCCGUUGGAAUAAUGGUAACGCAUCUCCCUCCUAAGGAGAAGACUGCGGGUUCGAGUCCCGUACGGAACG [C11A G12A G25A] | 0.604
14 | GUUCCGUUGGAGUAAUGGUAACGCGUCUCCCUCGGAAGAAGAAGACUGCGGGUUCGAGUCCCGUACGGAACG [C11A C34G U35G G39A] | ≤ 0.5
15 | GUUCCGUUGGAGUAAUGGUAACGCGUUUCCUUCGUAAGGGGAAGACUGCGGGUUCGAGUCCCCUACGGAACG [C11A C27U C31U C34G A40G G63C] | ≤ 0.5
16 | GUUCCGUUGGAGUAAUGGGAACGCGUCUCCCUCCUGAGGAGAAGACUGAGGGUUCGAGUCCCGUACGCAACG [C11A U19G A36G C49A G68C] | ≤ 0.5
17 | GUUCCGUUGGAGUAAUGAUAACGCGUCUCCCUCCUAAGGAGAAGACUGCGGGUUCGAGUCCCGUACGGAACG [C11A G18A] | 0.58
18 | GUUCCGUUGGAGUAAUCGUAACGCGUCUCCCUCCUAAGGAGAAGACAGCGGGUUCGAGUCCCGUACGCAACG [C11A G17C U47A G68C] | ≤ 0.5
19 | GUUCCGUUGGAGUAAUGGUAACGCGUCUCUCUCCUAAGGAGCAGACUGCGGGUUCGAGUCCCGUACGGAACG [C11A C30U A42C] | ≤ 0.5

Row | Variant | yeast fitness
20 | GUUCCGUUGGAGUAAUGGUAACGCGUCUCUCUCCUAAGGAGAAGCCUGCGGGUUCGAGUCCCGUACGGAACG [C11A C30U A45C] | ≤ 0.5
21 | GUUCCGUUGGAGUAAUGGUAACGCGUCUCUCUGCUAAGGAGAAGACUGCGGGUUCGAGUCCCGCACGGAACG [C11A C30U C33G U64C] | ≤ 0.5
22 | GUUCCGUUGGAGUAAUGGUAACGCGUCUCCCUCCUAAUGAGAAGACUGCGGGUUCGAGUCCCGUAAGGAACG [C11A G38U C66A] | ≤ 0.5
23 | GUUCCGUUGGAGUAAUGGUAACGCGUCUCCACCCUAAGGAGAACACUGCGGGUUCGAGUCCCGUGCGGAACG [C11A C31A U32C G44C A65G] | ≤ 0.5
24 | GUUCCGUUGGAGUAAUGGUAACGCGUGUCCCUCCUAAGGAGAAGACUGCGGGUUCGAGUCCUGUACGAAACG [C11A C27G C62U G68A] | ≤ 0.5
25 | GUUCCGUUGGAGUAAUGGUAACGCGUCUCCCUCCUAAGGAGAACACUGCGGGUUCAAGUCCCGUAUGGAACG [C11A G44C G56A C66U] | 0.552
26 | GUUCCGUUGGAGUAAUGGUAACGCGUCUUCCUCCUAAGGAGAAGAUUGCGGGUUCGAGUCCCGUACCGUACG [C11A C29U C46U G67C A69U] | ≤ 0.5
27 | GUUCCGUUGGAGUAAUGGUAACGCGUCUCCAUCCUAAUGAGAACACUGCGGGUUCGAGUCCCGUGCGGAACG [C11A C31A G38U G44C A65G] | ≤ 0.5
28 | GUUCCGUUGGAGUAAUGGUAACGCGUUUCCCUCCUAAGGAGAACACUGCGGGUUCGAGUCCCGUACGGAACG [C11A C27U G44C] | 0.572
29 | GUUCCGUUGGAGUAAUGGUAACGCGUCUCCCUCCUAAGGAGAAGACUGCAGGUUCGAGUCCCGUACGGAACG [C11A G50A] | 0.651
30 | GUUCCGUUGGAGUAAUGGUAACGCGUCUCCCUCCUAAGGAGAAGAUUGCGGGUUCGAGUCCCGUACGGAGCG [C11A C46U A70G] | 0.56
31 | GUUCCGUUGGAGUAAUGGUAACGCGUCUCGUCCCUAAGGAGAAGACUGCGGAUUCGAGCCCCGUACGGAACG [C11A C30G C31U U32C G52A U59C] | ≤ 0.5
32 | GUUCCGUUGGAGUAAUGGUAACGCGUCUCCCUCCUAAGGAGAAGACUACGGGUACGAGUCCCGUACGGAACG [C11A G48A U54A] | 0.584
33 | GUUCCGUUGGAGUAAUGGUAACGCGUCUCCCUCCUAAGGAGAAGACUGUGGGUUCGAGUCUCGUACGGAACG [C11A C49U C61U] | ≤ 0.5
34 | GUUCCGUUGGAGUAAUGGUAACGCGUCUCCCUCAUAAGGAGAAGACAGCGGGUUCGAGUCGCGUACGGAACG [C11A C34A U47A C61G] | ≤ 0.5
35 | GUUCCGUUGGAGUAAUGGUAACGCGUCUCCCUCCUAAGGAGAAGAGUGCGGGUUCGAGUCCCGUGCGGAACG [C11A C46G A65G] | ≤ 0.5
36 | GUUCCGUUGGAGUAAUAGUAACGCGUCUCCCUCCUAAGGAGAAGACUGCGGGUUCGAGUCCCGUACGGAACG [C11A G17A] | 0.579
37 | GUUCCGUUGGAGUAAUGGUAACGCGUCUCCCUACUAAGGGGAGGACUGCGGGUUCGAGUCCCGUACGGAACG [C11A C33A A40G A43G] | ≤ 0.5
38 | GUUCCGUUGGAGUAAUGGUAACGCGUCUCCCUCCUAAGGAGAAGACUGCGGGUUCGAGUCCCGUACGUAACG [C11A G68U] | 0.54
